Assays:
[1] = system: Leishmania amazonensis; assay: Antileishmanial activity against Leishmania amazonensis MHOM/IFLA/BR/67/PH8 promastigotes after 72 hrs by cell counting using Neubauer chamber; assay type: functional, organism-based; conditions: MHOM/IFLA/BR/67/PH8, 72 h
Outline: (§1)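 Log-phase promastigotes seeded at 1 × 10⁶ parasites/mL in Schneider's Drosophila medium with 20% FBS, streptomycin and penicillin (100 U/mL), 26 °C, with or without a range of compound concentrations; Glucantime and amphotericin B as reference controls. At 72 h cells fixed in citric acid/NaCl/formalin isotonic solution and counted microscopically; IC50/72 h by probit regression.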

[2] = system: Leishmania chagasi; assay: Antileishmanial activity against Leishmania chagasi MCAN/BR/99/JP15 promastigotes after 72 hrs by cell counting using Neubauer chamber; assay type: functional, organism-based; conditions: MCAN/BR/99/JP15, 72 h; outline: as §1

Row | SMILES | IC50 [1] [µM] | IC50 [2] [µM]
1 | COC(=O)c1ccccc1O [METHYL SALICYLATE] | 228 | 261
2 | C=C(C(=O)Oc1ccccc1C(=O)OC)C(O)c1cccc([N+](=O)[O-])c1 (configuration not stated) | 22.9 | 40.6
3 | C=C(C(=O)Oc1ccccc1C(=O)OC)C(O)c1ccc2ccccc2c1 (configuration not stated) | 9 | 41.4
4 | C=C(C(=O)Oc1ccccc1C(=O)OC)C(O)c1ccccc1[N+](=O)[O-] (configuration not stated) | 7.65 | 10.1
5 | C=C(C(=O)Oc1ccccc1C(=O)OC)C(O)c1ccc(Br)cc1 (configuration not stated) | 22 | 43

Further compounds by falling IC50 [1], results first:

Row | IC50 [1] [µM] | IC50 [2] [µM] | SMILES
6 | 108 | 119 | C=CC(=O)Oc1ccccc1C(=O)OC [METHYL SALICYLATE ACRYLIC ESTER]
7 | 31.2 | 38.7 | C=C(C(=O)Oc1ccccc1C(=O)OC)C(O)c1cccnc1 (configuration not stated)
8 | 23.8 | 33.4 | C=C(C(=O)Oc1ccccc1C(=O)OC)C(O)c1ccncc1 (configuration not stated)
9 | 22.4 | 49.1 | C=C(CCC(=O)Oc1ccccc1C(=O)OC)C(=O)Oc1ccccc1C(=O)OC
10 | 11.3 | 57.3 | C=C(C(=O)Oc1ccccc1C(=O)OC)C(O)c1ccc([N+](=O)[O-])cc1 (configuration not stated)
11 | 0.12 | 0.69 | C[C@@H]1[C@H](O)[C@@H](C)/C=C/C=C/C=C/C=C/C=C/C=C/C=C/[C@H](O[C@@H]2O[C@H](C)[C@@H](O)[C@H](N)[C@@H]2O)C[C@@H]2O[C@](O)(C[C@@H](O)C[C@@H](O)[C@H](O)CC[C@@H](O)C[C@@H](O)CC(=O)O[C@H]1C)C[C@H](O)[C@H]2C(=O)O [AMPHOTERICIN B]
